The test system of data set [1] is Mus musculus. Kind of data set: Behavioral toxicity in po dosed albino Icem-CET (SPF Caw) mouse assessed as reduction in locomotor activity by Irwin's test. The note with it: in vivo. The class given is organism-based.
Data set [2] concerns Mus musculus. Briefly: Behavioral toxicity in albino Icem-CET (SPF Caw) mouse assessed as tremor at 200 to 800 mg/kg, po measured after 90 mins by Irwin's test. The note with it: in vivo, 1.5 h. The format is organism-based. On the set-up: dose 200-800 mg/kg, route oral.
Data set [3] relates to Mus musculus. Briefly: Behavioral toxicity in albino Icem-CET (SPF Caw) mouse assessed as positional passivity at 25 to 800 mg/kg, po measured up to 90 mins by Irwin's test. The format is organism-based. Set-up: dose 25-800 mg/kg, route oral. The following applies: in vivo, 1.5 h.
Data set [4] deals with Mus musculus. Kind of data set: Behavioral toxicity in po dosed albino Icem-CET (SPF Caw) mouse assessed as tremors by Irwin's test. The class given is organism-based. The note with it: in vivo.
For data set [5], the system named is Mus musculus. Kind of data set: Toxicity in albino Icem-CET (SPF Caw) mouse assessed as clonic type convulsion at 200 to 800 mg/kg, po measured after 90 mins by Irwin's test. The class given is organism-based. On the set-up: dose 200-800 mg/kg, route oral. The note with it: in vivo, 1.5 h.
Data set [6] concerns Mus musculus. Briefly: Behavioral toxicity in albino Icem-CET (SPF Caw) mouse assessed as twitches at 200 to 800 mg/kg, po measured after 90 mins by Irwin's test. The class given is organism-based. Set-up: dose 200-800 mg/kg, route oral. The note with it: in vivo, 1.5 h.
Data set [7] in a line: Toxicity in po dosed albino Icem-CET (SPF Caw) mouse assessed as mortality measured after 24 to 72 hrs. The note with it: in vivo. The class given is organism-based.
In data set [8] the test system is Mus musculus. Briefly: Behavioral toxicity in po dosed albino Icem-CET (SPF Caw) mouse assessed as positional passivity by Irwin's test. The format is organism-based. The following applies: in vivo.
Data set [9] concerns Mus musculus. Briefly: Anticonvulsant activity in po dosed albino Icem-CET (SPF Caw) mouse assessed as inhibition of pentylenetetrazole-induced maximal extensor seizures compound administered 30 mins prior challenge. The class given is functional. The essentials: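 Pentylenetetrazole antagonism in male Icem-CET (SPF Caw) mice, 17-22 g, fasted 9 h. Compound in 0.5% Methocel was given by gavage (0.2 ml/10 g) at 4-5 doses, 20 mice per dose, 30 min before pentylenetetrazole 130 mg/kg ip. Prevention of maximal extensor seizures was scored. ED50 was calculated by probit analysis, with fiducial limits at p = 0.05.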

The test system of data set [10] is Mus musculus. Briefly: Behavioral toxicity in albino Icem-CET (SPF Caw) mouse assessed as clonic type convulsion at 25 to 800 mg/kg, po by Irwin's test. The class given is organism-based. Set-up: dose 25-800 mg/kg, route oral. The note with it: in vivo.
The nature of data set [11]: Behavioral toxicity in po dosed albino Icem-CET (SPF Caw) mouse measured up to 7 days by Irwin's test. The following applies: in vivo. The class given is organism-based.
The test system of data set [12] is Mus musculus. Kind of data set: Behavioral toxicity in albino Icem-CET (SPF Caw) mouse assessed as positional passivity at 25 to 800 mg/kg, po by Irwin's test. Set-up: dose 25-800 mg/kg, route oral. The format is organism-based. The following applies: in vivo.
Data set [13] relates to Mus musculus. Briefly: Anticonvulsant activity in albino Icem-CET (SPF Caw) mouse assessed as inhibition of pentylenetetrazole-induced maximal extensor seizures at 100 mg/kg, po administered 30 mins prior challenge. The format is functional, organism-based. Set-up: dose 100 mg/kg. The essentials: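 Single-dose screen at 100 mg/kg by gavage in 0.5% Methocel in fasted male Icem-CET (SPF Caw) mice, 17-22 g. Dosing was 30 min before pentylenetetrazole 130 mg/kg ip, and prevention of maximal extensor seizures was scored.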

Data set [14] relates to Mus musculus. Kind of data set: Behavioral toxicity in albino Icem-CET (SPF Caw) mouse assessed as tremors at 25 to 800 mg/kg, po by Irwin's test. The class given is organism-based. Set-up: dose 25-800 mg/kg, route oral. The following applies: in vivo.
Data set [15] relates to Mus musculus. Briefly: Behavioral toxicity in po dosed albino Icem-CET (SPF Caw) mouse assessed as excitement at 25 to 100 mg/kg, po measured up to 30 mins post dose by Irwin's test. The format is organism-based. Set-up: dose 25-100 mg/kg, route oral. The following applies: in vivo, 0.5 h.
Data set [16] relates to Mus musculus. Kind of data set: Behavioral toxicity in albino Icem-CET (SPF Caw) mouse assessed as reduction in locomotor activity at 25 to 800 mg/kg, po by Irwin's test. The format is organism-based. Set-up: dose 25-800 mg/kg, route oral. The following applies: in vivo.
Data set [17] has as its system Mus musculus. Briefly: Toxicity in po dosed albino Icem-CET (SPF Caw) mouse assessed as impairment of corneal reflexes by Irwin's test. The format is organism-based, Cornea. The note with it: in vivo.
Data set [18] has as its system Mus musculus. Briefly: Toxicity in po dosed albino Icem-CET (SPF Caw) mouse assessed as clonic type convulsion by Irwin's test. The format is organism-based. The note with it: in vivo. The essentials:
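Irwin test in fasted (9 h) male Icem-CET (SPF Caw) mice, 17-22 g. Oral gavage of a 0.5% Methocel suspension at screening doses of 25-800 mg/kg. Clonic-type convulsions were scored as the minimum effective dose.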

In data set [19] the test system is Mus musculus. Kind of data set: Toxicity in po dosed albino Icem-CET (SPF Caw) mouse assessed as impairment of pinna by Irwin's test. The class given is organism-based. The note with it: in vivo.

Activity calls are given as the source filed them. The rule behind the calls is not given here.

For `O=C1NC(=O)C(c2ccccc2)(c2ccccc2)N1` [PHENYTOIN], the ED50 came out at 150 mg/kg with Mus musculus [1] and 250 mg/kg in the data set with Mus musculus [4]. Also, the Activity entry in the data set on Mus musculus [2], in the data set with Mus musculus [3], in the data set on Mus musculus [5] and in the data set on Mus musculus [6] was “Non-toxic” each time.
As for `C/C(C(=O)NC1CC1)=C(/C)c1ccc(Br)cc1`, the ED50 with Mus musculus [1] stood at 100 mg/kg; with Mus musculus [4], 130 mg/kg; in the data set on Mus musculus [8] it was 600 mg/kg; in the data set on Mus musculus [9], 8.2 mg/kg. Moreover, the LD50 in data set [7] is 200 mg/kg.
In the case of `C#CCNC(=O)/C(C)=C(\C)c1ccc(Cl)cc1`, the ED50 in the data set on Mus musculus [1] came to 60 mg/kg; in the data set on Mus musculus [4] it was 200 mg/kg; in the data set with Mus musculus [8] it was 400 mg/kg. Besides, the LD50 in data set [7] came out at 140 mg/kg.
As to `C=CCNC(=O)/C(C)=C(/C)c1ccc(Br)cc1`, in the data set with Mus musculus [1], the ED50 turned out to be 400 mg/kg. Further, the Activity entry with Mus musculus [10], in the data set on Mus musculus [12] and in the data set on Mus musculus [14] was “Non-toxic” throughout. Also, the LD50 at 168 h in [11] came out at 600 mg/kg. Moreover, the result in the data set with Mus musculus [13] was inactive.
For the compound `CCC1(c2ccccc2)C(=O)N=C([O-])NC1=O.[Na+]` (centres undefined) [PHENOBARBITAL SODIUM], the ED50 in the data set with Mus musculus [1] stood at 180 mg/kg; in the data set on Mus musculus [4] it was 110 mg/kg; in the data set on Mus musculus [8], 180 mg/kg. In data set [11], this compound showed an LD50 at 168 h of 290 mg/kg. The Activity result in the data set on Mus musculus [15] is reported as “Toxic”.
For the compound `C/C(C(=O)NC1CC1)=C(\C)c1ccc(F)cc1`, the Activity result in the data set with Mus musculus [16] is recorded as “Non-toxic”; in the data set with Mus musculus [17], “Toxic”; in the data set on Mus musculus [12], “Non-toxic”; in the data set on Mus musculus [19], “Toxic”. The same compound returned an LD50 at 168 h in [11] of 450 mg/kg. In addition, the MED with Mus musculus [18] came out at 800 mg/kg. For the same compound, in the data set on Mus musculus [13], the outcome was inactive. Besides, the ED50 in the data set with Mus musculus [4] is 600 mg/kg.

In general, ED50 refers to the dose that gives a 50% effect, or the effect in half of the subjects. One may read the LD50 as the dose expected to kill half of the subjects tested.
